ChEMBL document CHEMBL1144474, “Synthesis and anti-HIV-1 activity evaluation of 5-alkyl-2-alkylthio-6-(arylcarbonyl or alpha-cyanoarylmethyl)-3,4-dihydropyrimidin-4(3H)-ones as novel non-nucleoside HIV-1 reverse transcriptase inhibitors” (J Med Chem, 2007)

Assays:
[1] = tested on: Human immunodeficiency virus 1; test: Antiviral activity against wild type HIV1 3B in MT4 cells after 4 days by MTT method; format: functional, organism-based; details: Human immunodeficiency virus 1, 3B, MT4, 96 h
Outline: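 MT-4 cells at 1 × 10⁵ cells/mL infected with HIV-1 IIIB (titrated as CCID₅₀) at MOI 0.02, then plated right away into serial compound dilutions (DMSO stocks, 50 mM or higher). After 4 days at 37 °C, viable cells were counted by MTT. IC₅₀ is the concentration giving 50% protection from viral cytopathogenicity.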

[2] = Cytotoxicity against MT4 cells after 4 days by MTT method; format: cell-based; details: human
Outline: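 Uninfected MT-4 cells were run in parallel with the infected cultures across a range of compound concentrations (DMSO stocks, 50 mM or higher). After 4 days at 37 °C, viability was read by MTT. CC₅₀ is the concentration that cuts normal cell viability by 50%.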

[3] = Selectivity index, CC50 for MT4 cells/IC50 for HIV1 3B; format: functional
Outline: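 Ratio of CC₅₀ in uninfected MT-4 cells to IC₅₀ against HIV-1 IIIB cytopathogenicity in MT-4 cells. Both values come from the 4-day, 37 °C MTT read-out, run in parallel.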

[4] = tested on: Human immunodeficiency virus 1; test: Antiviral activity against HIV1 3B in human PBMC assessed by measuring p24 antigen production after 7 days by ELISA; format: functional, organism-based; details: Human immunodeficiency virus 1, 3B, 168 h
Outline: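 Donor PBMCs were isolated by density centrifugation, stimulated with PHA for 3 days and washed in PBS. Cells (2 × 10⁵/200 µL) were plated in serial compound dilutions and infected with HIV at 1000 CCID₅₀ per mL. On day 4, medium was partly replaced with fresh medium containing compound. p24 antigen in the supernatant was measured by ELISA on day 7.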

[5] = Selectivity index, CC50 for PBMC/IC50 for HIV1 3B; format: functional
[6] = Cytotoxicity against mock-infecected human PBMC; format: cell-based; details: mock-infected PBMC

IC50 [4] [µM]	SMILES	IC50 [1] [µM]	CC50 at 96 h [2] [µM]	Ratio CC50/IC50 [3]	Ratio CC50/IC50 [5]	CC50 [6] [µM]
	COc1ccc(CSc2nc(C(C#N)c3cccc4ccccc34)c(C(C)C)c(=O)[nH]2)cc1 (stereo unspecified)	> 2.09	2.09	<1		
	COc1ccc(CSc2nc(C(C#N)c3c(Cl)cccc3Cl)c(C(C)C)c(=O)[nH]2)cc1 (stereo unspecified)	> 23.5	23.5	<1		
	O=C(c1cc(=O)[nH]c(SC2CCCC2)n1)c1cccc2ccccc12	> 21	21	<1		
	Cc1ccnc2c1NC(=O)c1cccnc1N2C1CC1 [NEVIRAPINE]	0.25	> 200	>800		
	CCc1c(C(C#N)c2ccccc2)nc(SC(C)C)[nH]c1=O (stereo unspecified)	0.64	58	91		
	C#CCSc1nc(C(=O)c2cccc3ccccc23)c(C)c(=O)[nH]1	> 124	124	<1		
	N#CC(c1cc(=O)[nH]c(SC2CCCC2)n1)c1cccc2ccccc12 (stereo unspecified)	> 22.8	22.8	<1		
	CCc1c(C(C#N)c2cccc3ccccc23)nc(SC2CCCC2)[nH]c1=O (stereo unspecified)	0.18	51.9	293		
	CCc1c(C(C#N)c2cccc3ccccc23)nc(SCc2ccc([N+](=O)[O-])cc2)[nH]c1=O (stereo unspecified)	1.25	24.5	20		
	Cc1c(C(C#N)c2cccc3ccccc23)nc(SC2CCCC2)[nH]c1=O (stereo unspecified)	0.8	49.4	61		
	Cc1c(C(C#N)c2ccccc2)nc(SC2CCCC2)[nH]c1=O (stereo unspecified)	6.34	59	9		
	CCSc1nc(C(=O)c2ccccc2)cc(=O)[nH]1	> 247	247	<1		
	CC(C)Sc1nc(C(C#N)c2cccc3ccccc23)cc(=O)[nH]1 (stereo unspecified)	0.66	53.2	82		
	CCc1c(C(C#N)c2cccc3ccccc23)nc(SCC(=O)c2ccc(Cl)cc2)[nH]c1=O (stereo unspecified)	≥ 35.7	117	<=3		
	O=C(CSc1nc(C(=O)c2cccc3ccccc23)cc(=O)[nH]1)c1ccccc1	> 304	> 304			
1.66	CCc1c(C(C#N)c2cccc3ccccc23)nc(SC(C)C)[nH]c1=O (stereo unspecified)	0.24	> 344	>1400	>41	> 68.9
	CCc1c(C(C#N)c2ccccc2)nc(SCc2ccc([N+](=O)[O-])cc2)[nH]c1=O (stereo unspecified)	1.33	34.2	26		
	C#CCSc1nc(C(C#N)c2cccc3ccccc23)c(CC)c(=O)[nH]1 (stereo unspecified)	4.85	48	10		
	Cc1c(Sc2ccccc2)n(COCCO)c(=O)[nH]c1=O [HEPT]			80		

IC50 [4] [µM]	SMILES	IC50 [1] [µM]	CC50 at 96 h [2] [µM]	Ratio CC50/IC50 [3]	Ratio CC50/IC50 [5]	CC50 [6] [µM]
	CC(C)c1c(C(C#N)c2cccc3ccccc23)nc(SC2CCCC2)[nH]c1=O (stereo unspecified)	1.34	7.32	5		
	CCc1c(C(C#N)c2c(Cl)cccc2Cl)nc(SCc2ccc([N+](=O)[O-])cc2)[nH]c1=O (stereo unspecified)	2.22	23.5	11		
	COc1ccc(CSc2nc(C(C#N)c3ccccc3)c(C(C)C)c(=O)[nH]2)cc1 (stereo unspecified)	3.53	26.8	8		
0.99	Cc1c(C(C#N)c2cccc3ccccc23)nc(SCC(=O)c2ccccc2)[nH]c1=O (stereo unspecified)	0.09	164	1500	70	69.9
	CC(C)c1c(C(=O)c2cccc3ccccc23)nc(SC2CCCC2)[nH]c1=O	10.9	24.7	2		
	Cc1c(C(C#N)c2ccccc2)nc(SCC(=O)c2ccccc2)[nH]c1=O (stereo unspecified)	7.28	53.8	7		
	C=CCSc1nc(C(C#N)c2cccc3ccccc23)c(CC)c(=O)[nH]1 (stereo unspecified)	0.58	> 346	>585		
	CCc1c(C(=O)c2cccc3ccccc23)nc(SCc2ccccc2)[nH]c1=O	> 312	> 312			
	Cc1c(C(C#N)c2cccc3ccccc23)nc(SCC(=O)c2ccc(Cl)cc2)[nH]c1=O (stereo unspecified)	4.71	148	32		
	Cc1c(C(=O)c2ccccc2)nc(SC(C)C)[nH]c1=O	2.05	263	128		
	CCSc1nc(C(=O)c2cccc3ccccc23)c(CC)c(=O)[nH]1	27.8	197	7		
	CCSc1nc(C(C#N)c2cccc3ccccc23)c(CC)c(=O)[nH]1 (stereo unspecified)	1.17	122	103		
	C=CCSc1nc(C(=O)c2cccc3ccccc23)c(CC)c(=O)[nH]1	16.9	210	12		
	CCc1c(C(=O)c2ccccc2)nc(SC2CCCC2)[nH]c1=O	4.69	60.4	13		
	CCc1c(C(=O)c2cccc3ccccc23)nc(SC(C)C)[nH]c1=O	6.79	179	26		
	C#CCSc1nc(C(C#N)c2cccc3ccccc23)c(C)c(=O)[nH]1 (stereo unspecified)	2.7	46.1	17		
	CCc1c(C(=O)c2ccc3ccccc3c2)nc(SCc2ccccc2)[nH]c1=O	≥ 60.8	157	<=3		
	CCSc1nc(C(=O)c2cccc3ccccc23)cc(=O)[nH]1	37.6	242	6		
	Cc1c(C(C#N)c2ccccc2)nc(SC(C)C)[nH]c1=O (stereo unspecified)	0.002	10.8	4600		
